Assay results from ChEMBL document CHEMBL4406810, “Modifications on the Amino-3,5-dicyanopyridine Core To Obtain Multifaceted Adenosine Receptor Ligands with Antineuropathic Activity” (J Med Chem, 2019).
Active and inactive are the calls of the source. The calls are words filed in the database; no cut-off is given here.

Assays:
Adenosine receptor A3 = target: T1, Adenosine receptor A3 (Homo sapiens, UniProt P0DMS8); assay: Displacement of [125I]ABMECA from human A3R expressed in CHO cell membranes measured after 120 mins by scintillation counting method
T1 sequence (P0DMS8 whole entry): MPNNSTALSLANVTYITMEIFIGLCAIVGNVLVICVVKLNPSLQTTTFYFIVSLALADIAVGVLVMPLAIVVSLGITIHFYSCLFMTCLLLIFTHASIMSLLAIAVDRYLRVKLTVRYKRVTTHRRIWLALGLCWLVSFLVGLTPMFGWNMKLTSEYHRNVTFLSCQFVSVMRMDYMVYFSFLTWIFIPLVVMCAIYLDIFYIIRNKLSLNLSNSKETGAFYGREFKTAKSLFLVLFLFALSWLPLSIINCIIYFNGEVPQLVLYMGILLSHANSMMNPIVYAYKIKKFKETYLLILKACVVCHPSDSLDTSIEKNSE
Procedure, shortened: (§1)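 Nonspecific binding with 1 µM AB-MECA. GF/B filtration and counting. Ki via Cheng–Prusoff. Percent inhibition at 1 µM. Four experiments in triplicate.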

Adenosine receptor A2a [1] = target: T2, Adenosine receptor A2a (Homo sapiens, UniProt P29274); assay: Displacement of [3H]ZM241385 from human A2AR expressed in CHO cell membranes measured after 60 mins by scintillation counting method
Procedure, shortened: (§2)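 Nonspecific binding defined with 1 µM ZM241385. Filtered on GF/B, scintillation counted. Ki by Cheng–Prusoff. Percent inhibition at 1 µM. Four experiments in triplicate.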

Adenosine receptor A2b = target: T3, Adenosine receptor A2b (Homo sapiens, UniProt P29275); assay: Agonist activity at human A2B expressed in CHO cells assessed as stimulation of cAMP production by alphascreen assay; type: functional, cell-based
T3 sequence (P29275 whole entry): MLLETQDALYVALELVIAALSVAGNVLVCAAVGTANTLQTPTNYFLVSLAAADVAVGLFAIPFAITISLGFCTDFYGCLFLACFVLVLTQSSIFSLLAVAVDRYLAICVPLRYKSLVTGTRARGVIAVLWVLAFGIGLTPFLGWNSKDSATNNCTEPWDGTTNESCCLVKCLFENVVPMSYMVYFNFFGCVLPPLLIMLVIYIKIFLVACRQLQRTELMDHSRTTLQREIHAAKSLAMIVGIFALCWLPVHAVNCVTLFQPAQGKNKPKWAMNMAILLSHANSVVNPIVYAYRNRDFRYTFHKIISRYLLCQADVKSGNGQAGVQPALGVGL
Procedure, shortened: (§3)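 Compounds tested alone at final 1 nM to 1 µM. cAMP measured by AlphaScreen. Efficacy taken at 1 µM relative to NECA 1 µM (=100%). Four independent experiments in triplicate.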

Adenosine receptor A1 [2] = target: T4, Adenosine receptor A1 (Homo sapiens, UniProt P30542); assay: Inverse agonist activity at human A1AR expressed in CHO cells assessed as increase in forskolin-stimulated cAMP production by alphascreen assay; type: functional, cell-based
T4 sequence (P30542 whole entry): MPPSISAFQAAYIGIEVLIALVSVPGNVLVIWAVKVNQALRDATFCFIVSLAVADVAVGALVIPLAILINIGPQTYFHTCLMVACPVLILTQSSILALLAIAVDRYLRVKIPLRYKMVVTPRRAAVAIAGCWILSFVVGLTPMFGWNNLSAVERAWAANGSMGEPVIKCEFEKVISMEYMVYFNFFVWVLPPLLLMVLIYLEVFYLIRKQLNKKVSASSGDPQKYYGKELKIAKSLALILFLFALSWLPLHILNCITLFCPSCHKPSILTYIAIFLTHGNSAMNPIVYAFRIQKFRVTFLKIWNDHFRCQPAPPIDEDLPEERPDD
Procedure, shortened: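 Compounds at 1 nM to 1 µM. cAMP rise measured by AlphaScreen. EC50 from sigmoid fit. Four independent experiments in triplicate.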

[3] = target: T5, Adenosine receptor A2b (Homo sapiens) (UniProt P29275); assay: Agonist activity at human A2B expressed in CHO cells assessed as stimulation of cAMP production at 1 uM by alphascreen assay relative to NECA; type: functional, cell-based; procedure, shortened: as §3
T5 sequence (whole entry): T3 sequence (P29275 whole entry)

CHO = assay: Effect on cAMP level in wild-type CHO cells at 0.001 to 1 uM by alphascreen assay; type: functional, cell-based; settings: Cricetulus griseus
Procedure, shortened: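 Compounds at 1 nM to 1 µM final concentrations. cAMP quantified with AlphaScreen kit. Four independent experiments, each in triplicate.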

[4] = target: T6, Adenosine receptor A1 (Homo sapiens) (UniProt P30542); assay: Inverse agonist activity at human A1AR expressed in CHO cells assessed as increase in forskolin-stimulated cAMP production by alphascreen assay relative to DPCPX; type: functional, cell-based
T6 sequence (whole entry): T4 sequence (P30542 whole entry)
Procedure, shortened: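 Compounds at 1 nM to 1 µM. cAMP rise measured by AlphaScreen. EC50 from sigmoid fit. […] Four independent experiments in triplicate.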

Adenosine receptor A1 [5] = target: T4, Adenosine receptor A1; assay: Displacement of [3H]DPCPX from human A1AR expressed in CHO cell membranes measured after 90 mins by scintillation counting method
Procedure, shortened: (§4)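 Nonspecific binding with 1 µM DPCPX. GF/B filtration and scintillation counting. Ki by Cheng–Prusoff. Inhibition % at 1 µM. Four experiments in triplicate.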

[6] = target: T5, Adenosine receptor A2b (Homo sapiens); assay: Antagonist activity at human A2BR expressed in CHO cells assessed as inhibition of NECA-stimulated cAMP production at 1 uM by alphascreen assay relative to control; type: functional, cell-based
Procedure, shortened: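 Compounds added at 1 nM to 1 µM final, with percent inhibition read at 1 µM. AlphaScreen cAMP read-out. IC50 by sigmoid non-linear regression. Four independent experiments in triplicate.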

[7] = target: T7, Adenosine receptor A3 (Homo sapiens) (UniProt P0DMS8); assay: Displacement of [125I]ABMECA from human A3R expressed in CHO cell membranes at 1 uM measured after 120 mins by scintillation counting method relative to control; procedure, shortened: as §1
T7 sequence (whole entry): T1 sequence (P0DMS8 whole entry)

[8] = target: T6, Adenosine receptor A1 (Homo sapiens); assay: Displacement of [3H]DPCPX from human A1AR expressed in CHO cell membranes at 1 uM measured after 90 mins by scintillation counting method relative to control; procedure, shortened: as §4
Adenosine receptor A2a [9] = target: T2, Adenosine receptor A2a; assay: Displacement of [3H]ZM241385 from human A2AR expressed in CHO cell membranes at 1 uM measured after 60 mins by scintillation counting method relative to control; procedure, shortened: as §2
Adenosine receptor A2a [10] = target: T2, Adenosine receptor A2a; assay: Antagonist activity at human A2AR expressed in CHO cells assessed as inhibition of CGS21680-stimulated cAMP production by alphascreen assay; type: functional, cell-based

T2 sequence (P29274 whole entry): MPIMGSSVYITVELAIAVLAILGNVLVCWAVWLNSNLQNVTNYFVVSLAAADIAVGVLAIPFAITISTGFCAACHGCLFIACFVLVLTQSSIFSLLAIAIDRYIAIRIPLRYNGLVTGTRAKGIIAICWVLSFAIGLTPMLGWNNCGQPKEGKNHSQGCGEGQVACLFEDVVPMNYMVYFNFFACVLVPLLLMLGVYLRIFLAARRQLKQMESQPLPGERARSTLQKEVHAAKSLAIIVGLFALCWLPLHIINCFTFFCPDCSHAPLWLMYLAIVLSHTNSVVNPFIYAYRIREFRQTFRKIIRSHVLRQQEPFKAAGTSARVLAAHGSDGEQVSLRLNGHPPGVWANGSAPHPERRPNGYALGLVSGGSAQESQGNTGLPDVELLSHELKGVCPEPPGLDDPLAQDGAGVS

Row | Ki (Adenosine receptor A3) [nM] | Ki (Adenosine receptor A2a [1]) [nM] | EC50 (Adenosine receptor A2b) [nM] | EC50 (Adenosine receptor A1 [2]) [nM] | Efficacy [3] [%] | Emax [4] [%] | Ki (Adenosine receptor A1 [5]) [nM] | inhibition [6] [%] | inhibition [7] [%] | inhibition [8] [%] | inhibition (Adenosine receptor A2a [9]) [%] | IC50 (Adenosine receptor A2a [10]) [nM] | SMILES | Activity (CHO)
1 | 668 | 93 | > 1000 | 4.82 | 7 | 100 | 1.02 |  |  |  |  |  | N#Cc1cccc(CSc2nc(N)c(C#N)c(-c3ccco3)c2C#N)c1 | inactive
2 | 678 | 114 | > 1000 |  | 14 |  | 40 | 40 |  |  |  |  | N#Cc1c(N)nc(SCc2ccncc2)c(C#N)c1-c1ccco1 | inactive
3 |  |  | > 1000 |  | 1 |  |  | 6 | 17 | 20 | 18 |  | N#Cc1c(N)nc(NCCO)c(C#N)c1-c1ccco1 | inactive
4 | 134 | 108 | > 1000 | 3.41 | 9 | 30 | 2.71 |  |  |  |  |  | N#Cc1c(N)nc(SCc2ccccn2)c(C#N)c1-c1ccco1 | inactive
5 |  | 693 | 982 | 3.85 | 62 | 56 | 2.72 |  | 15 |  |  |  | COC(=O)c1cccc(CSc2nc(N)c(C#N)c(-c3cccs3)c2C#N)c1 | inactive
6 |  |  | > 1000 | 185 | 7 | 24 | 82 |  | 11 |  | 1 |  | COC(=O)c1ccc(CSc2nc(N)c(C#N)c(-c3ccco3)c2C#N)o1 | inactive
7 |  | 96 | > 1000 | 4.35 | 7 | 51 | 2.11 |  | 1 |  |  |  | COC(=O)c1cccc(CSc2nc(N)c(C#N)c(-c3ccoc3)c2C#N)c1 | inactive
8 | 211 |  | > 1000 |  | 3 |  | 243 |  |  |  | 11 |  | CC(=O)Nc1nc(SCCO)c(C#N)c(-c2ccco2)c1C#N | inactive
9 |  |  | > 1000 |  | 1 |  |  |  | 8 | 1 | 1 |  | N#Cc1c(N)nc(NCCO)c(C#N)c1-c1cccnc1 | inactive
10 |  |  | > 1000 | 128 | 7 | 83 | 57 | 33 | 29 |  | 27 |  | N#Cc1c(N)nc(SCCO)c(C#N)c1-c1ccco1 | inactive
11 |  |  | > 1000 |  | 1 |  | 324 | 4 | 29 |  | 33 |  | N#Cc1c(N)nc(NCCO)c(C#N)c1-c1cccs1 | inactive
12 |  |  | 852 | 58 | 32 | 39 | 19 | 38 | 34 |  | 19 |  | N#Cc1c(N)nc(SCCO)c(C#N)c1-c1ccoc1 | inactive
13 | 554 |  | 885 | 107 | 69 | 74 | 52 |  |  |  | 1 |  | N#Cc1c(N)nc(SCCO)c(C#N)c1-c1cccs1 | inactive
14 |  |  | > 1000 |  | 11 |  | 632 |  | 3 |  | 25 |  | N#Cc1c(N)nc(OCCO)c(C#N)c1-c1ccco1 | inactive
15 |  |  | > 1000 | 192 | 10 | 53 | 86 |  | 1 |  | 8 |  | N#Cc1c(N)nc(SCC(=O)OCc2ccccc2)c(C#N)c1-c1ccco1 | inactive
16 | 582 | 887 | > 1000 |  | 1 |  | 93 |  |  |  |  |  | N#CCSc1nc(N)c(C#N)c(-c2ccco2)c1C#N | inactive
17 |  |  | > 1000 |  | 4 |  | 108 |  | 25 |  | 17 |  | COC(=O)CSc1nc(N)c(C#N)c(-c2ccco2)c1C#N | inactive
18 | 780 |  | > 1000 |  | 1 |  | 742 |  |  |  | 8 |  | N#Cc1c(NC2CCCC2)nc(SCCO)c(C#N)c1-c1ccco1 | inactive
19 |  |  | > 1000 | 142 | 8 | 62 | 60 |  | 33 |  | 9 |  | N#Cc1c(N)nc(SCCO)c(C#N)c1-c1ccsc1 | inactive
20 |  | 636 | > 1000 | 6.26 | 15 | 72 | 1.18 |  | 8 |  |  |  | COC(=O)c1cccc(CSc2nc(N)c(C#N)c(-c3cccnc3)c2C#N)c1 | inactive
21 |  |  | > 1000 |  | 1 |  |  |  | 8 | 10 | 1 |  | N#Cc1c(Nc2ccc(I)cc2)nc(SCCO)c(C#N)c1-c1ccco1 | inactive
22 | 177 |  | > 1000 |  | 17 |  | 175 |  |  |  | 21 |  | N#Cc1c(N)nc(SCC(N)=O)c(C#N)c1-c1ccco1 | inactive
23 |  |  |  |  | 1 |  |  |  |  |  |  |  | CCCn1c(=O)c2[nH]c(C3CCCC3)nc2n(CCC)c1=O | 
24 | 948 | 24 | > 1000 | 2.73 | 1 | 47 | 1.42 |  |  |  |  | 83 | N#Cc1c(N)nc(SCc2cccnc2)c(C#N)c1-c1ccco1 | inactive
25 |  |  | > 1000 | 94 | 18 | 75 | 35 |  | 22 |  | 7 |  | N#Cc1c(N)nc(SCCO)c(C#N)c1-c1cccnc1 | inactive
26 |  | 224 | > 1000 | 57 | 1 | 29 | 23 |  | 26 |  |  |  | N#Cc1c(N)nc(SCC(=O)c2ccccc2)c(C#N)c1-c1ccco1 | inactive
